# Screening data (PubChem)
# Beta apoptosis – beta cell apoptosis inhibition; 0.8% of 300,000 active; INS-1E cytokine-induced death, ATP luminescence, 48 h; percent of positive-control rescue, neutral wells zero; AID 435005; protection from apoptosis, % (concentration not given with the values);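 active = Every replicate reaches about 75%, or at least half do and their mean reaches it too, limit read from the data; inconclusive = At least half of replicates reach the limit but their mean does not; inactive = Under half of replicates reach the limit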;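 note: 0% = cytokine-treated negative control wells and 100% = positive control rescue; higher means more ATP so stronger rescue from cytokine killing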
# CHOP inhibitor – blocks CHOP induction under ER stress | 3.8% of 220,000 active | CHO-K1 CHOP-promoter luciferase, tunicamycin-induced, 15-18 h | AID 2732 | inhibition, % at 10 µM;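 active = compounds that reduced the stress-induced luciferase reporter signal by more than about 70% of percent inhibition, limit read from the data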;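 note: 0% = tunicamycin plus vehicle and 100% = wells without tunicamycin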
# NR3A LBD binder – modulates the human NR3A ligand-binding domain; 2.5% of 340,000 active; Tm shift relative to glycine control, % at 25 µM; NR3A LBD differential scanning fluorimetry, Tm shift; 0% = protein alone, 100% = glycine-bound protein;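 active = melting temperature shift of at least 10% of the positive control shift, at one fixed dose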
# CSC inhib – cancer stem cell inhibition. cancer stem cell-like cells viability, luminescence. inhibition, % at 7.5 µM. 1.1% of 300,000 active. AID 2717; in the data active = inhibition above about 75%; inconclusive = no clear call, values can overlap the other calls; tested in HMLE shEcad cells
# T cruzi inh – T. cruzi replication inhibition; 1.4% of 300,000 active; T. cruzi beta-gal in NIH3T3, luminescence, 90 h; AID 1885; inhibition, % (test concentration not listed);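 active = mean inhibition across valid replicates above about 55%, limit read from the data; inconclusive = mean below that limit but half or more replicates reach it; inactive = mean below it, under half of replicates reach it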;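 note: signal also drops with host cell toxicity which is not excluded here; 0% = plate median of DMSO wells and 100% = zero luminescence signal; higher percent means less beta-gal luminescence so fewer parasites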
#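 compound dosing = single 50 nL compound addition per well in DMSO | material = NIH/3T3 host cells with β-galactosidase reporter T. cruzi | input = 5,000 host fibroblasts per well | timing = ≥90 h infection period, 3 h prior cell attachment | read-out basis = percent inhibition of parasite-derived β-gal signal | detection = GalScreen β-gal luminescence, detergent lysis, 60 min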
# PREPL inh – inhibits the human prolyl oligopeptidase-like enzyme. recombinant PREPL, fluorescence polarization activity-based probe. 0.68% of 320,000 active. AID 2751. inhibition, % at 5.96 µM; in the data active = inhibition above about 43%;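 note: 0% = enzyme with DMSO and 100% = wells lacking enzyme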
# Target sequence (Q4J6C6 whole entry, looked up): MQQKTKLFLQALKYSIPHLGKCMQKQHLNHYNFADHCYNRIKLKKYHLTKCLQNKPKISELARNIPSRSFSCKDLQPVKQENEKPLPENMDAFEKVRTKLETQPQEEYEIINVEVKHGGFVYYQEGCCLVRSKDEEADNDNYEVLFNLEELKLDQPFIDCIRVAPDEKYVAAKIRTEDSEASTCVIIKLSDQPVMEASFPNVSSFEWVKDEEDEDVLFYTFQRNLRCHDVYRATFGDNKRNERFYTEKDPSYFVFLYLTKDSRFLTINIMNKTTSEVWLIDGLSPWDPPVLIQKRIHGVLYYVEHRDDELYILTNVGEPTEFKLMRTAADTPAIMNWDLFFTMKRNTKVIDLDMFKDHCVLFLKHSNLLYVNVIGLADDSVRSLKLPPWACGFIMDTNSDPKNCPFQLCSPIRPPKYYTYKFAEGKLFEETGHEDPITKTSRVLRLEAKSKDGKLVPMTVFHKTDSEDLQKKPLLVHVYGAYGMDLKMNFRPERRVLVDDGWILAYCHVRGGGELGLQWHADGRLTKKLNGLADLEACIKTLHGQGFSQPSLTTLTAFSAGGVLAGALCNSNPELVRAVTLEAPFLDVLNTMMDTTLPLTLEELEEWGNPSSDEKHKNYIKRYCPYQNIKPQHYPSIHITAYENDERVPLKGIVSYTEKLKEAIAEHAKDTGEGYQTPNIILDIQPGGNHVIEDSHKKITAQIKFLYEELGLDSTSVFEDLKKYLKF
# * = called active by the depositor; ? = inconclusive; nt = not tested or not shown. The list is not random: actives were taken first. Their share in the collection is about 6.7%.
SMILES,Beta apoptosis,CHOP inhibitor,NR3A LBD binder,CSC inhib,T cruzi inh,PREPL inh
CCOC(=O)C1=C(c2ccccc2)N=c2s/c(=C\c3ccco3)c(=O)n2C1c1cccs1 (configuration not stated),nt,38,-4,nt,-5,3
CCc1ccc([C@@H]2CC=C(C(=O)O)[C@H](c3ccc(Cl)cc3)N2S(=O)(=O)c2ccc(C)cc2)cc1,-12,nt,-10,79*,nt,3
Cc1cc(C)cc(N=c2c([N+](=O)[O-])nn(-c3ccc4c(c3)OCCO4)n2O)c1,-4,41,-1,31,58*,2
Cc1nn(-c2ccccc2)c2sc(C(=O)N3CCc4ccccc4C3)cc12,nt,3,1,nt,2,nt
COc1ccc(C)cc1NC(C)C(=O)NC(=O)NC1CCCCC1 (configuration not stated),0,nt,-2,5,nt,10
CCN(CC)S(=O)(=O)c1ccc(C(=O)Nc2cc3oc4ccccc4c3cc2OC)cc1,6,9,11*,21,23,19
CC1(C)CCCN(C(=O)c2ccc3c(c2NCCO)C(=O)c2ccccc2C3=O)C1,9,36,-5,9,10,53*
COc1ccc(NC(=O)CN2C(=O)C(C)Oc3ccccc32)cc1OC (configuration not stated),nt,nt,-1,-7,0,1
Cc1ccc(-c2ccc([C@H]3[C@@H]4C=CCC[C@@]4(C)C(=O)N3Cc3ccccc3)c(F)c2)cc1,5,-13,3,96*,28,2
COc1ccc(S(=O)(=O)N(C)C[C@H]2Oc3c(NC(=O)CCC(F)(F)F)cccc3C(=O)N([C@H](C)CO)C[C@@H]2C)cc1,-5,nt,10*,-13,nt,10
CC1CCc2c(sc(NC(=S)NC(=O)c3ccccc3)c2C#N)C1 (configuration not stated),2,71*,1,17,-4,-5
COc1ccccc1N(C(C)=O)c1nc(C)cc(C)c1C#N,2,-4,19*,-10,-13,-2
N#CC(Nc1ccccc1)c1ccccc1OCc1ccccc1 (configuration not stated),-9,89*,-17,5,-9,17
Cc1ccc(SCCNC(=S)Nc2ccccc2)cc1,0,66,2,7,-8,-1
COc1cccc(NC(=O)c2ccccc2-c2nc(-c3ccc(Cl)cc3)no2)c1,0,64,16*,-1,nt,7
CC(C)NC(=S)N=Nc1c(O)[nH]c2ccc(C(C)C)cc12,8,34,-3,33,59*,20
c1ccc2c(c1)[nH]c1c(N3CCC4(CC3)OCCO4)ncnc12,36,33,-1,nt,2,15
COC(=O)Cc1ccc(NC(C)=O)cc1,2,nt,-3,-10,nt,16
Cc1oc(-c2ccc(Cl)cc2)nc1CN1CCCC(C(=O)NC2CC2)C1 (configuration not stated),-2,nt,-2,-16,43,5
Cc1ccc(NC(=O)COC(=O)/C=C/c2c(C)nn(-c3ccc(F)cc3)c2Cl)cc1F,9,48,5,7,18,-16
Cc1cccc2cc(CN(C(=S)NCC(C)C)C3CCCC3)c(=O)[nH]c12,nt,37,13*,nt,6,0
COc1ccc2nc(NC(=O)CSc3nnnn3C3CCCCC3)sc2c1,-3,1,-3,11,14,-1
COc1cc(-n2c(N)c(C(=O)NCc3ccco3)c3nc4ccccc4nc32)cc(OC)c1OC,8,23,-1,-5,-8,5
O=C(Nc1nc(-c2ccccc2)ns1)c1cccs1,15,-26,19*,3,-12,0
CCCCN(Cc1ccccc1)c1ncnc2nc[nH]c12,2,75*,-2,-5,15,-11
SMILES,Beta apoptosis,CHOP inhibitor,NR3A LBD binder,CSC inhib,T cruzi inh,PREPL inh
CCN(C[C@H]1N[C@@](Cc2ccccc2)(C(=O)OC)[C@H]2C(=O)N(Cc3ccccc3)C(=O)[C@@H]12)C(=O)Nc1ccc(C(F)(F)F)cc1,53,nt,8,72,nt,-15
O=C(CS(=O)(=O)c1c[nH]c2ccccc12)NC1CCCCC1,nt,15,1,2,-3,4
COc1ccc(CNC(=O)c2ccccc2SCC(=O)N2CCCC2)cc1OC,1,nt,1,-5,-6,5
Cc1cc(C)cc(OCC(O)CN2CCC(CN3C(=O)c4cccc5cccc(c45)C3=O)CC2)c1 (configuration not stated),78*,nt,-3,24,57*,17
Cc1noc(C)c1C(=O)NCCc1c(C)[nH]c2ccccc12,-8,nt,0,-11,12,5
Cc1ccc(-c2nc(NC(=O)c3nn(C)cc3[N+](=O)[O-])sc2C)cc1,116*,-22,-4,nt,26,6
CSc1ccc(/C=N/NC(=O)c2cc(O)cc(O)c2)cc1,0,-13,13*,26,-5,12
CCN1C=C(C(=O)c2ccccc2)C(=O)CC1,nt,nt,2,nt,nt,nt
COc1ccc(C(=O)Nc2ccc3[nH]ccc3c2)cc1OC,0,nt,-21,0,-8,3
CN(C)C(/C=C/Nc1ccc([N+](=O)[O-])cc1)=C(C#N)C#N,-2,2,18*,-7,2,7
NS(=O)(=O)c1ccc(CNC(=S)Nc2ccc(Cl)c(Cl)c2)cc1,-5,-10,12*,-1,-23,-26
COc1ccc(CCNC(=O)COC(=O)c2ccc(N3CCCC3=O)cc2)cc1OC,3,8,1,3,-2,22
CCc1ccc(-c2nc(CN3CCCC(C(=O)NCCc4ccc(OC)c(OC)c4)C3)c(C)o2)cc1 (configuration not stated),1,48,-3,-2,59*,8
CSc1nc2ccccc2n1CC(=O)Nc1c(C)cccc1C,2,8,0,-2,-7,13
Cc1ccc(OCCN2C(=O)NC3(CCc4ccccc4C3)C2=O)cc1 (configuration not stated),-10,29,0,-10,7,-68
CCN(CC)CCNCc1ccc(-c2ccc(Cl)cc2)o1,-3,82*,2,79*,31,6
CC(C)Cn1c(=O)c(C(=O)Nc2cnccn2)c(O)c2ccccc21,3,2,1,9,-3,5
CC(=O)Nc1ccc(S(=O)(=O)Nc2nc3ccccc3nc2Nc2ccc(S(N)(=O)=O)cc2)cc1,-10,-13,27*,nt,-42,6
Cc1ccccc1NC(=O)c1ccc(Nc2c([N+](=O)[O-])cc([N+](=O)[O-])c3ccccc23)cc1,31,45,2,34,63*,15
Cc1ccc(C(=O)Nc2cc([N+](=O)[O-])ccc2F)s1,5,-6,12*,9,50,7
CN(Cc1ccccc1)Cc1nc2scc(-c3ccccc3)c2c(=O)[nH]1,-6,9,-1,5,4,-7
Nc1ccc(C(=O)OCC(=O)N2c3ccccc3Sc3ccccc32)cc1[N+](=O)[O-],0,27,0,6,nt,-6
COc1cccc(C2C(C(=O)c3cccs3)=C(O)C(=O)N2CCN2CCOCC2)c1OC (configuration not stated),nt,nt,-1,nt,6,nt
CC(=O)c1ccc(OCc2cc(C(=O)N3CC4C[C@@H]5CC3C[C@H](C4)C5)no2)cc1,30,nt,-1,20,30,8
CCCCCCSc1ccc(-c2nc3cnccn3c2NCCCC)cc1,-3,nt,1,105*,nt,17
COc1ccccc1N(Cc1ccccc1)S(=O)(=O)c1cccc(C(=O)N2CCCCC2)c1,1,nt,0,1,nt,14
COc1cccc(NC(=S)NCCC(c2ccccc2)c2ccccc2)c1,2,47,8,17,20,-14
